# Laboratory results taken from ChEMBL document CHEMBL3352487, “Synthesis, antibacterial activity, and biological evaluation of formyl hydroxyamino derivatives as novel potent peptide deformylase inhibitors against drug-resistant bacteria” (Eur J Med Chem, 2014).
# Assays:
# Staphylococcus aureus [1] = assay: Antimicrobial activity against Staphylococcus aureus after 24 hrs by broth microdilution method; type: functional
# How it was run: (§1)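 Broth microdilution following NCCLS M7-A4; ATCC strains and clinical isolates from a provincial hospital.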
# Staphylococcus aureus [2] = assay: Antimicrobial activity against methicillin-susceptible Staphylococcus aureus after 24 hrs by broth microdilution method; type: functional; how it was run: as §1
# Staphylococcus aureus [3] = assay: Antimicrobial activity against methicillin-resistant Staphylococcus aureus after 24 hrs by broth microdilution method; type: functional
# How it was run: (§2)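 Broth microdilution following NCCLS M7-A4, using ATCC strains and clinical isolates from a provincial hospital.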
# [4] = tested on: Staphylococcus epidermidis; assay: Antimicrobial activity against methicillin-resistant Staphylococcus epidermidis after 24 hrs by broth microdilution method; type: functional; how it was run: as §2
# [5] = tested on: Staphylococcus epidermidis; assay: Antimicrobial activity against methicillin-susceptible Staphylococcus epidermidis after 24 hrs by broth microdilution method; type: functional; how it was run: as §1
# Enterococcus faecalis [6] = assay: Antimicrobial activity against Enterococcus faecalis after 24 hrs by broth microdilution method; type: functional; how it was run: as §1
# Moraxella catarrhalis [7] = assay: Antimicrobial activity against Moraxella catarrhalis after 24 hrs by broth microdilution method; type: functional; how it was run: as §1
# Streptococcus pneumoniae [8] = assay: Antimicrobial activity against penicillin-resistant Streptococcus pneumoniae after 24 hrs by broth microdilution method; type: functional; how it was run: as §2
# hERG (KCNH2) [9] = target: T1, hERG (KCNH2) (Homo sapiens, UniProt Q12809); assay: Inhibition of human ERG at 1 uM
# T1 sequence (Q12809 whole entry): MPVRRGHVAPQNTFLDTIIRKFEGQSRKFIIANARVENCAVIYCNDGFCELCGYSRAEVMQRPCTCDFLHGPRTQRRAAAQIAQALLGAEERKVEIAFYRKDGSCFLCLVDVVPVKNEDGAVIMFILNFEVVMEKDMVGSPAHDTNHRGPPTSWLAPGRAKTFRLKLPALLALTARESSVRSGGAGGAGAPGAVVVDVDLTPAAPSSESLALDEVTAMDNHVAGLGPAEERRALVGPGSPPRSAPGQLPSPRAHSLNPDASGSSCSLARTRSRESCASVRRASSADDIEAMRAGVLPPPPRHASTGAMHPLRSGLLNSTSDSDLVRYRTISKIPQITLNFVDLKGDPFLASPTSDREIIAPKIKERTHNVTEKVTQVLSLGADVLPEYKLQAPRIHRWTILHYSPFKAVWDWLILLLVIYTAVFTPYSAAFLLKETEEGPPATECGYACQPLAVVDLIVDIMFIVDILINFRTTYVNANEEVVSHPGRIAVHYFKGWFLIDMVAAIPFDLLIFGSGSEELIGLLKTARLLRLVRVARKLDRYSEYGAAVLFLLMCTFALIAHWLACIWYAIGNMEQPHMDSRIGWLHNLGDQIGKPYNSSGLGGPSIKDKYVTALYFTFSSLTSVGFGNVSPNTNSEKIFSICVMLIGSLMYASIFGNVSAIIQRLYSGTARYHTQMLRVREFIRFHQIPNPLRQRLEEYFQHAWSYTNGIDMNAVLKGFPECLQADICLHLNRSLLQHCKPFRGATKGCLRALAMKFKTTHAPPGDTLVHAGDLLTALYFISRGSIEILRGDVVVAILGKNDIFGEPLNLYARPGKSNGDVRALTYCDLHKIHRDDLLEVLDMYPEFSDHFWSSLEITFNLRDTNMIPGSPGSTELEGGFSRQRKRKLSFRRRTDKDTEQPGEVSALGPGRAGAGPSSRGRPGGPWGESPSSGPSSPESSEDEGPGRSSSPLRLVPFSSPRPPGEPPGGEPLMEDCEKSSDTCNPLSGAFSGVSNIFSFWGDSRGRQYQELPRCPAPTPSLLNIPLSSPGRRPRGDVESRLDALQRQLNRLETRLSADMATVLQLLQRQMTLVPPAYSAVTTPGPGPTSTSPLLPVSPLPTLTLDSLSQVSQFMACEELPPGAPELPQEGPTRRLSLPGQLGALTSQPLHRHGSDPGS
# [10] = tested on: Staphylococcus epidermidis; assay: Antimicrobial activity against Staphylococcus epidermidis after 24 hrs by broth microdilution method; type: functional; how it was run: as §1
# Escherichia coli [11] = assay: Antimicrobial activity against Escherichia coli isolate 1 after 24 hrs by broth microdilution method; type: functional; details: isolate 1, 24 h; how it was run: as §1
# Escherichia coli [12] = assay: Antimicrobial activity against Escherichia coli isolate 2 after 24 hrs by broth microdilution method; type: functional; details: isolate 2, 24 h; how it was run: as §1
# Staphylococcus aureus [13] = assay: Antimicrobial activity against Staphylococcus aureus OXFORD after 24 hrs by broth microdilution method; type: functional; how it was run: as §2
# Staphylococcus aureus [14] = assay: Antimicrobial activity against Staphylococcus aureus WCUH29 after 24 hrs by broth microdilution method; type: functional; details: WCUH29, 24 h; how it was run: as §1
# Enterococcus faecalis [15] = assay: Antimicrobial activity against Enterococcus faecalis Isolate 1 after 24 hrs by broth microdilution method; type: functional; details: Isolate 1, 24 h; how it was run: as §1
# Enterococcus faecium = assay: Antimicrobial activity against Enterococcus faecium X7501 after 24 hrs by broth microdilution method; type: functional; details: X7501, 24 h; how it was run: as §1
# Haemophilus influenzae [16] = assay: Antimicrobial activity against Haemophilus influenzae Q1 after 24 hrs by broth microdilution method; type: functional; details: Q1, 24 h; how it was run: as §1
# Haemophilus influenzae [17] = assay: Antimicrobial activity against Haemophilus influenzae H128 after 24 hrs by broth microdilution method; type: functional; details: H128, 24 h; how it was run: as §1
# Haemophilus influenzae [18] = assay: Antimicrobial activity against AcrA-deficient Haemophilus influenzae H128 after 24 hrs by broth microdilution method; type: functional; details: H128, 24 h; how it was run: as §1
# Moraxella catarrhalis [19] = assay: Antimicrobial activity against Moraxella catarrhalis 1502 after 24 hrs by broth microdilution method; type: functional; details: Moraxella catarrhalis, 1502, 24 h; how it was run: as §1
# Streptococcus pneumoniae [20] = assay: Antimicrobial activity against Streptococcus pneumoniae 1629 after 24 hrs by broth microdilution method; type: functional; details: Streptococcus pneumoniae, 1629, 24 h; how it was run: as §1
# Streptococcus pneumoniae [21] = assay: Antimicrobial activity against Streptococcus pneumoniae N1387 after 24 hrs by broth microdilution method; type: functional; details: N1387, 24 h; how it was run: as §1
# Streptococcus pneumoniae [22] = assay: Antimicrobial activity against Streptococcus pneumoniae ERY2 after 24 hrs by broth microdilution method; type: functional; details: ERY2, 24 h; how it was run: as §1
# Escherichia coli [23] = assay: Antimicrobial activity against Escherichia coli isolate 3 after 24 hrs by broth microdilution method; type: functional; details: isolate 3, 24 h; how it was run: as §1
# Streptococcus pyogenes [24] = assay: Antimicrobial activity against Streptococcus pyogenes 1307006P after 24 hrs by broth microdilution method; type: functional; how it was run: as §1
# Streptococcus pyogenes [25] = assay: Antimicrobial activity against Streptococcus pyogenes 1308007P after 24 hrs by broth microdilution method; type: functional; how it was run: as §1
# [26] = Half life in Sprague-Dawley rat at 5 mg/kg, iv; type: ADME, organism-based; design: dose 5 mg/kg, route intravenous; details: in vivo
# [27] = Mean residence time (0 to t) in Sprague-Dawley rat at 5 mg/kg, iv; type: ADME, organism-based; design: dose 5 mg/kg, route intravenous; details: in vivo
# [28] = AUC (0 to t) in Sprague-Dawley rat at 5 mg/kg, iv; type: ADME, organism-based; design: dose 5 mg/kg, route intravenous; details: plasma
# [29] = AUC (0 to infinity) in Sprague-Dawley rat at 5 mg/kg, iv; type: ADME, organism-based; design: time infinity, dose 5 mg/kg, route intravenous; details: plasma
# [30] = Clearance in Sprague-Dawley rat at 5 mg/kg, iv; type: ADME, organism-based; design: dose 5 mg/kg, route intravenous; details: in vivo
# [31] = Volume of distribution at steady state in Sprague-Dawley rat at 5 mg/kg, iv; type: ADME, organism-based; design: dose 5 mg/kg, route intravenous; details: in vivo, read-out: Vdss
# [32] = Cmax in Sprague-Dawley rat at 25 mg/kg, po; type: ADME, organism-based; design: dose 25 mg/kg, route oral; details: in vivo
# [33] = Tmax in Sprague-Dawley rat at 25 mg/kg, po; type: ADME, organism-based; design: dose 25 mg/kg, route oral; details: in vivo
# [34] = Half life in Sprague-Dawley rat at 25 mg/kg, po; type: ADME, organism-based; design: dose 25 mg/kg, route oral; details: in vivo
# [35] = AUC (0 to t) in Sprague-Dawley rat at 25 mg/kg, po; type: ADME, organism-based; design: dose 25 mg/kg, route oral; details: plasma
# [36] = AUC (0 to infinity) in Sprague-Dawley rat at 25 mg/kg, po; type: ADME, organism-based; design: dose 25 mg/kg, route oral, time infinity; details: plasma
# [37] = Mean residence time (0 to t) in Sprague-Dawley rat at 25 mg/kg, po; type: ADME, organism-based; design: dose 25 mg/kg, route oral; details: in vivo
# [38] = Oral bioavailability in Sprague-Dawley rat at 25 mg/kg; type: ADME, organism-based; details: in vivo
# hERG (KCNH2) [39] = target: T1, hERG (KCNH2); assay: Inhibition of human ERG at 10 uM
structure (smiles),measurement,setting,value
C[C@H]1C[C@@H](C(=O)Nc2ccc(F)c[n+]2[O-])N(C(=O)[C@H](CC2CCCC2)CN(O)C=O)C1,MIC,Staphylococcus aureus [1],0.5 µg/mL
same,MIC,Staphylococcus aureus [2],0.5 µg/mL
same,MIC,Staphylococcus aureus [3],0.5 µg/mL
same,MIC,[4],1 µg/mL
same,MIC,[5],1 µg/mL
same,MIC,Enterococcus faecalis [6],2 µg/mL
same,MIC,Moraxella catarrhalis [7],0.5 µg/mL
same,MIC,Streptococcus pneumoniae [8],0.03 µg/mL
CCCC[C@H](CN(O)C=O)C(=O)N1C[C@@H](C)C[C@H]1C(=O)Nc1ccc(F)c[n+]1[O-],MIC,Staphylococcus aureus [1],0.25 µg/mL
same,MIC,Staphylococcus aureus [2],0.25 µg/mL
same,MIC,Staphylococcus aureus [3],0.25 µg/mL
same,MIC,[4],0.5 µg/mL
same,MIC,[5],0.0625 µg/mL
same,MIC,Enterococcus faecalis [6],4 µg/mL
same,MIC,Moraxella catarrhalis [7],0.03 µg/mL
same,MIC,Streptococcus pneumoniae [8],0.03 µg/mL
O=CN(O)C[C@@H](CC1CCCC1)C(=O)N1CC=C[C@H]1C(=O)Nc1ccc(F)c[n+]1[O-],inhibition at 1 µM,hERG (KCNH2) [9],1.15%
same,MIC,Staphylococcus aureus [1],0.25 µg/mL
same,MIC,Staphylococcus aureus [2],0.5 µg/mL
same,MIC,Staphylococcus aureus [3],0.25 µg/mL
same,MIC,[10],0.25 µg/mL
same,MIC,Escherichia coli [11],64 µg/mL
same,MIC,Escherichia coli [12],32 µg/mL
same,MIC,Staphylococcus aureus [13],0.5 µg/mL
same,MIC,Staphylococcus aureus [14],0.125 µg/mL
same,MIC,Enterococcus faecalis [15],2 µg/mL
same,MIC,Enterococcus faecium,1 µg/mL
same,MIC,Haemophilus influenzae [16],1 µg/mL
same,MIC,Haemophilus influenzae [17],2 µg/mL
same,MIC,Haemophilus influenzae [18],≤ 0.06 µg/mL
same,MIC,Moraxella catarrhalis [19],≤ 0.06 µg/mL
same,MIC,Streptococcus pneumoniae [20],0.5 µg/mL
same,MIC,Streptococcus pneumoniae [21],0.125 µg/mL
same,MIC,Streptococcus pneumoniae [22],0.25 µg/mL
same,MIC,Escherichia coli [23],64 µg/mL
same,MIC,Streptococcus pyogenes [24],0.25 µg/mL
same,MIC,Streptococcus pyogenes [25],0.5 µg/mL
same,half-life,[26],48.4 min
same,MRT last,[27],30.2 min
same,AUC(0-t),[28],1610 ng·h/mL
same,AUC(0-inf),[29],1620 ng·h/mL
same,clearance,[30],51.7 mL/min/kg
same,Vd,[31],1.6 L/kg
same,Cmax,[32],956 ng/mL
same,Tmax,[33],22.5 min
same,half-life,[34],155 min
same,AUC(0-t),[35],1630 ng·h/mL
same,AUC(0-inf),[36],1810 ng·h/mL
same,MRT last,[37],121 min
same,bioavailability,[38],22.4%
same,inhibition at 10 µM,hERG (KCNH2) [39],0.89%
CCCC[C@H](CN(O)C=O)C(=O)N1C[C@@H](F)C[C@H]1C(=O)Nc1ccc(F)c[n+]1[O-],MIC,Staphylococcus aureus [1],4 µg/mL
same,MIC,Staphylococcus aureus [2],4 µg/mL
same,MIC,Staphylococcus aureus [3],4 µg/mL
same,MIC,[4],16 µg/mL
same,MIC,[5],4 µg/mL
same,MIC,Enterococcus faecalis [6],> 16 µg/mL
same,MIC,Moraxella catarrhalis [7],0.25 µg/mL
same,MIC,Streptococcus pneumoniae [8],0.06 µg/mL
Cc1cnc(NC(=O)[C@@H]2C[C@H](F)CN2C(=O)[C@H](CC2CCCC2)CN(O)C=O)s1,MIC,Staphylococcus aureus [1],1 µg/mL
same,MIC,Staphylococcus aureus [2],0.5 µg/mL
same,MIC,Staphylococcus aureus [3],0.5 µg/mL
same,MIC,[4],1 µg/mL
same,MIC,[5],0.125 µg/mL
same,MIC,Enterococcus faecalis [6],> 16 µg/mL
same,MIC,Moraxella catarrhalis [7],0.125 µg/mL
same,MIC,Streptococcus pneumoniae [8],0.03 µg/mL
Cc1ccc(NC(=O)[C@@H]2C[C@H]3CCCC[C@@H]3N2C(=O)[C@H](CC2CCCC2)CN(O)C=O)nc1,MIC,Staphylococcus aureus [1],4 µg/mL
same,MIC,Staphylococcus aureus [2],4 µg/mL
same,MIC,Staphylococcus aureus [3],4 µg/mL
same,MIC,[4],8 µg/mL
same,MIC,[5],0.5 µg/mL
same,MIC,Enterococcus faecalis [6],> 16 µg/mL
same,MIC,Moraxella catarrhalis [7],0.5 µg/mL
same,MIC,Streptococcus pneumoniae [8],0.03 µg/mL
CCCC[C@H](CN(O)C=O)C(=O)N1[C@H](C(=O)Nc2ccc(C)cn2)C[C@H]2CCCC[C@@H]21,MIC,Staphylococcus aureus [1],8 µg/mL
same,MIC,Staphylococcus aureus [2],8 µg/mL
same,MIC,Staphylococcus aureus [3],4 µg/mL
same,MIC,[4],16 µg/mL
same,MIC,[5],0.5 µg/mL
same,MIC,Enterococcus faecalis [6],> 16 µg/mL
same,MIC,Moraxella catarrhalis [7],0.03 µg/mL
same,MIC,Streptococcus pneumoniae [8],0.03 µg/mL
